Values after ≈ are worked out from the molar mass of the structure shown.
Tests used:
HCT-116 = experiment: Cytotoxicity against human HCT116 cells assessed as cell viability after days by CellTiterGlo assay; type: functional, cell-based
Method in brief: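 HCT-116 cells exposed to compound for 4 d; cell viability IC50 determined.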

Mus musculus [1] = experiment: In vivo inhibition of Cdc7 in tumor of NCR/nude mouse xenografted with human HCT116 cells assessed as remaining Ser53 phosphorylated MCM2 level at 100 mg/kg, po measured at 6 hrs relative to control; type: functional, HCT-116
Method in brief: (§1)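 Female NCR/nude mice (n = 3 per group) given single oral dose of 100 mg/kg; pMCM2 levels measured at 6 and 16 h, expressed as % remaining versus vehicle control group; significance by one-way ANOVA with Dunnett's test.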

Plasma [2] = experiment: Unbound plasma concentration in NCR/nude mouse xenografted with human HCT116 cells at 100 mg/kg, po measured at 6 hrs by LC-MS analysis; type: ADME, organism-based, HCT-116; set-up: dose 100 mg/kg, route oral; conditions: in vivo
Method in brief: (§2)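 Female NCR/nude mice (n = 3) dosed orally at 100 mg/kg; plasma sampled at 6 and 16 h; unbound concentration calculated from total plasma concentration and percent free fraction in mouse plasma.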

[3] = target: Cyclin-dependent kinase 1/cyclin B1 (Homo sapiens, UniProt P06493); experiment: Inhibition of CDK1/cyclin B (unknown origin) by HTRF assay; type: protein-complex assay
[4] = Intrinsic clearance in rat liver microsomes; type: ADME; conditions: read-out: CLH
[5] = Oral bioavailability rat in 5 mg/kg; type: ADME, organism-based; conditions: in vivo
Mus musculus [6] = experiment: In vivo inhibition of Cdc7 in tumor of NCR/nude mouse xenografted with human HCT116 cells assessed as remaining Ser53 phosphorylated MCM2 level at 100 mg/kg, po measured at 16 hrs relative to control; type: functional, HCT-116; method in brief: as §1
[7] = Solubility of the compound in simulated intestinal fluid; type: ADME
[8] = Mean residence time in rat at 1 mg/kg, iv and 5 mg/kg, po; type: ADME, organism-based; conditions: in vivo
[9] = Clearance in rat at 1 mg/kg, iv and 5 mg/kg, po; type: ADME, organism-based; conditions: in vivo
[10] = target: Cell division cycle 7-related protein kinase (Homo sapiens, UniProt O00311); experiment: Inhibition of Cdc7-mediated MCM2 phosphorylation at Ser53 in human HCT116 cells after 14 hrs by immunostaining assay; type: cell-based, HCT-116
[11] = Intrinsic clearance in human liver microsomes; type: ADME; conditions: read-out: CLH
[12] = target: CDC7/DBF4 (Cell division cycle 7-related protein kinase/Activator of S phase kinase) (Homo sapiens, UniProt O00311); experiment: Inhibition of Cdc7/Dbf4 (unknown origin)-mediated MCM2 phosphorylation at Ser53 by protein A amplified luminescent proximity homogeneous assay; type: protein-complex assay
[13] = target: Cyclin-dependent kinase 2/cyclin E1 (Homo sapiens, UniProt P24941); experiment: Inhibition of CDK2/cyclin E (unknown origin) using ULight peptide as substrate by HTRF assay; type: protein-complex assay
CDK9/cyclin T1 = CDK9/cyclin T1 (Homo sapiens, UniProt P50750); experiment: Inhibition of CDK9/cyclin T1 (unknown origin) using 4eBP1 ULight peptide as substrate by HTRF assay; type: protein-complex assay
Plasma [14] = experiment: Unbound plasma concentration in NCR/nude mouse xenografted with human HCT116 cells at 100 mg/kg, po measured at 16 hrs by LC-MS analysis; type: ADME, organism-based, HCT-116; set-up: dose 100 mg/kg, route oral; conditions: in vivo; method in brief: as §2
[15] = Volume of distribution at steady state in rat at 1 mg/kg, iv and 5 mg/kg, po; type: ADME, organism-based; conditions: in vivo, read-out: Vdss
Homo sapiens = species on record: Homo sapiens; experiment: Selectivity ratio of IC50 for CDK2/cyclin E (unknown origin) to IC50 for Cdc7/Dbf4 (unknown origin)
Mus musculus [16] = experiment: In vivo inhibition of Cdc7-mediated MCM2 phosphorylation at Ser53 in tumor of NCR/nude mouse xenografted with human HCT116 cells at 100 mg/kg, po; type: functional, organism-based; set-up: dose 100 mg/kg; conditions: HCT-116, TDE = time-dependent effect; method in brief: as §1
[17] = Mean residence time in rat at 2 mg/kg, iv; type: ADME, organism-based; set-up: dose 2 mg/kg, route intravenous; conditions: in vivo
[18] = Volume of distribution at steady state in rat at 2 mg/kg, iv; type: ADME, organism-based; set-up: dose 2 mg/kg, route intravenous; conditions: in vivo, read-out: Vdss
[19] = Clearance in rat at 2 mg/kg, iv; type: ADME, organism-based; set-up: dose 2 mg/kg, route intravenous; conditions: in vivo

CDC7/DBF4 (Cell division cycle 7-related protein kinase/Activator of S phase kinase), sequence (Q9UBU7 whole entry): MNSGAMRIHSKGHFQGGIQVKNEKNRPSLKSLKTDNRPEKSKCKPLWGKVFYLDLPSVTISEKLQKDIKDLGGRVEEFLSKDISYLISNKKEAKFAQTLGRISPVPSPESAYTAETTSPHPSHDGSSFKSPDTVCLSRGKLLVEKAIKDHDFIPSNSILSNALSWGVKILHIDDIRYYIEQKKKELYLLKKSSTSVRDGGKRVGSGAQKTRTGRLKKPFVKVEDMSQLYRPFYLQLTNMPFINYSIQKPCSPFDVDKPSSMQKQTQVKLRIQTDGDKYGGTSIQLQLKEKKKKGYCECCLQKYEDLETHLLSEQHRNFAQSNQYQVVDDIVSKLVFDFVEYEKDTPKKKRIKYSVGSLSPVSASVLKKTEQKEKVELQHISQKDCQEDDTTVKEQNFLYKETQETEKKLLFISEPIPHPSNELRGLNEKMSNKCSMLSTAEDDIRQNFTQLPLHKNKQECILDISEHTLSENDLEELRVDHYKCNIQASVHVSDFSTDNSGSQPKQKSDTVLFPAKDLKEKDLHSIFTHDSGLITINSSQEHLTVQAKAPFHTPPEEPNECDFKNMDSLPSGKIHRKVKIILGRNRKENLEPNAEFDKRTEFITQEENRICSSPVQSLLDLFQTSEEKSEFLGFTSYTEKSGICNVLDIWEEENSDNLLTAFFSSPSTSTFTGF
CDC7/DBF4 (Cell division cycle 7-related protein kinase/Activator of S phase kinase), sequence (O00311 whole entry): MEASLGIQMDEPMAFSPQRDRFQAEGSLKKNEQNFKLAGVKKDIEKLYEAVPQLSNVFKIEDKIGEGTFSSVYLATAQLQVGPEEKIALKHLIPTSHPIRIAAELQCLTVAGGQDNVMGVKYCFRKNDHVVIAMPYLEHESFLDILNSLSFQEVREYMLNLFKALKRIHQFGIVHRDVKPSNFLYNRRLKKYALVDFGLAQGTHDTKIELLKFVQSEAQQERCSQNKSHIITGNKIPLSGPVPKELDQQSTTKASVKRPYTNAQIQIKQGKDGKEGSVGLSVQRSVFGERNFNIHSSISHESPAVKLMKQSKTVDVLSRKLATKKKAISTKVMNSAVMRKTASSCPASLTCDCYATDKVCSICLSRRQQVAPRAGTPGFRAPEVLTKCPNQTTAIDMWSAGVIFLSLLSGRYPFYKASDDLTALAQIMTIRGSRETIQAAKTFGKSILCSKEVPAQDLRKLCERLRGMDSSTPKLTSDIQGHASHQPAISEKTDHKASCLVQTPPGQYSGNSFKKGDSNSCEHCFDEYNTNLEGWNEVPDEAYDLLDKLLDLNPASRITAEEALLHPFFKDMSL
CDK9/cyclin T1, sequence (O60563 whole entry): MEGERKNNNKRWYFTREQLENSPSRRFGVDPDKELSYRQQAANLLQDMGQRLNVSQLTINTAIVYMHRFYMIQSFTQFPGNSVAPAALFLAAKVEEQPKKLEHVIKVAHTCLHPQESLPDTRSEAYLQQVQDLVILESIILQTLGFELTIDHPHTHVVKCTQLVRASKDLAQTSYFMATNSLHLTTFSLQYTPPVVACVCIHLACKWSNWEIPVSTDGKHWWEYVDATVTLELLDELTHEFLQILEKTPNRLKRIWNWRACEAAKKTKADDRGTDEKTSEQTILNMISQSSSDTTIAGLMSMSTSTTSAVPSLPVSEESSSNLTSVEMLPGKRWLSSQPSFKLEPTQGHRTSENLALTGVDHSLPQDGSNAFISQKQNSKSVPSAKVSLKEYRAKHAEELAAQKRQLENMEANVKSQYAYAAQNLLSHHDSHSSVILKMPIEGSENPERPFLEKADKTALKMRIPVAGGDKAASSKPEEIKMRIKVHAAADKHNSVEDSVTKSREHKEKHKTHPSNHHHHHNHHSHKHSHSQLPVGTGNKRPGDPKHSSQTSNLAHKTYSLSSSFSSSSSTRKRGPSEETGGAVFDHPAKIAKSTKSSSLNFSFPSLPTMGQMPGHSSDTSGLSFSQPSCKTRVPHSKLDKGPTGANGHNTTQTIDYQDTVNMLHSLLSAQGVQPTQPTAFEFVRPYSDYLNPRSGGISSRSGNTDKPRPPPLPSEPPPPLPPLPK
CDK9/cyclin T1, sequence (P50750 whole entry): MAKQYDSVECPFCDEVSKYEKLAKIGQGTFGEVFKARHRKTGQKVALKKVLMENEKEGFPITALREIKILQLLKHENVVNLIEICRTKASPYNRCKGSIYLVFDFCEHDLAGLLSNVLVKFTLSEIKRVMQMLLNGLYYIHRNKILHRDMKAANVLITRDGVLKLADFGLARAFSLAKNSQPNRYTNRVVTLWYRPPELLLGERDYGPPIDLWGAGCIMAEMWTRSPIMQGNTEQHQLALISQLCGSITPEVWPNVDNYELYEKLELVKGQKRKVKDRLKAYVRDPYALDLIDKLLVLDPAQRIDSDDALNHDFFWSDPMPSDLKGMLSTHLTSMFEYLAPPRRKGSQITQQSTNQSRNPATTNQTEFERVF
Cyclin-dependent kinase 1/cyclin B1, sequence (P06493 whole entry): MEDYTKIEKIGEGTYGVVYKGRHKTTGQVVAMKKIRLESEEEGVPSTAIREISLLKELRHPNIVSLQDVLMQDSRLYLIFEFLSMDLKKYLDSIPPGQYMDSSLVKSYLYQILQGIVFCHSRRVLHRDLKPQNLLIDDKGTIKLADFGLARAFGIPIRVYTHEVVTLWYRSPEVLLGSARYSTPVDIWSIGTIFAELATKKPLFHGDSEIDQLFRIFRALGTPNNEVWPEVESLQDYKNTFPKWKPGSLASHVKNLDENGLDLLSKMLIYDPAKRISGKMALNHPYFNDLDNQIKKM
Cyclin-dependent kinase 1/cyclin B1, sequence (P14635 whole entry, further chain): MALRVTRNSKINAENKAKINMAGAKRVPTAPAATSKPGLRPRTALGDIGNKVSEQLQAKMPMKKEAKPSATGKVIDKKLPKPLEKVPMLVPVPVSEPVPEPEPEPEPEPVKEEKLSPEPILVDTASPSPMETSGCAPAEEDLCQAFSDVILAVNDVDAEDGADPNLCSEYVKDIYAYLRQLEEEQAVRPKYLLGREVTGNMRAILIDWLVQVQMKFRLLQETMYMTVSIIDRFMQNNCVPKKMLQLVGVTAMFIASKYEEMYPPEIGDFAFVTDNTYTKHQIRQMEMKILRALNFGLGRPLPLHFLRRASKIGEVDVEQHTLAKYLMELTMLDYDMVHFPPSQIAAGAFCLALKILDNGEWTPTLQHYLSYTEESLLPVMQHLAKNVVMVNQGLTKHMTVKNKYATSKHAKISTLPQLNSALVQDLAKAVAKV
Cell division cycle 7-related protein kinase, sequence (O00311 whole entry): as the sequence (O00311 whole entry) above

| SMILES | microsomal CLint [4] | IC50 [10] | microsomal CLint [11] | IC50 [12] | IC50 [13] | further results |
| --- | --- | --- | --- | --- | --- | --- |
| Fc1ncccc1[C@H](Nc1nnc(-c2c[nH]c3ncccc23)o1)C1CC1 | 80 µL/min/mg | 51 nM | 21 µL/min/mg | 0.69 nM | 490 nM | IC50 (HCT-116): 1800 nM; Remaining phospho-MCM2 (% of control) (Mus musculus [1]): 40%; Cp(f) (Plasma [2]): 1300 nM; IC50 [3]: 7300 nM; bioavailability [5]: 41%; Remaining Ser53 phospho-MCM2 vs control (Mus musculus [6]): 41%; solubility [7]: 200 µg/mL (≈ 571 µM); MRT [8]: 1.3 h; clearance [9]: 75 mL/min/kg; IC50 (CDK9/cyclin T1): 120 nM; Cp(f) (Plasma [14]): 70 nM; Vd [15]: 5.9 L/kg |
| c1ccc([C@H](Nc2nnc(-c3c[nH]c4ncccc34)o2)C2CC2)cc1 | 31 µL/min/mg | 71 nM | 56 µL/min/mg | 1 nM | 1600 nM |  |
| CC(C)(Nc1nnc(-c2c[nH]c3ncccc23)o1)c1ccccc1 | 35 µL/min/mg | 6200 nM | 30 µL/min/mg | 120 nM | 7 nM |  |
| Fc1cccc(CNc2nnc(-c3c[nH]c4ncccc34)o2)c1 | 71 µL/min/mg | 580 nM | 54 µL/min/mg | 10 nM | 61 nM | Ratio IC50 (Homo sapiens): 6 |
| Nc1n[nH]c2ccc(-c3nnc(NCc4ccccc4)o3)cc12 | 74 µL/min/mg | 1200 nM | 26 µL/min/mg | 11 nM | 230 nM |  |
| c1ccc(CNc2nnc(-c3c[nH]c4ncccc34)o2)cc1 | 40 µL/min/mg | 780 nM | 31 µL/min/mg | 24 nM | 150 nM | Ratio IC50 (Homo sapiens): 6 |
| Fc1ccc2c(-c3nnc(N[C@@H](c4cccnc4F)C4CC4)o3)c[nH]c2n1 | 413 µL/min/mg | 250 nM | < 14 µL/min/mg | 3.9 nM | 4000 nM | IC50 [3]: > 50000 nM; IC50 (CDK9/cyclin T1): 2400 nM |
| c1ccc(CNc2nnc(-c3nc4ccncc4s3)o2)cc1 | 66 µL/min/mg | > 50000 nM | 23 µL/min/mg | 2300 nM | 19000 nM |  |
| Fc1cnc2[nH]cc(-c3nnc(N[C@@H](c4cccnc4F)C4CC4)o3)c2c1 | 20 µL/min/mg | 32 nM | < 14 µL/min/mg | 1.1 nM | 670 nM | IC50 (HCT-116): 2400 nM; Remaining phospho-MCM2 (% of control) (Mus musculus [1]): 46%; Activity (Mus musculus [16]): tde; Cp(f) (Plasma [2]): 610 nM; IC50 [3]: 6600 nM; bioavailability [5]: 50%; Remaining Ser53 phospho-MCM2 vs control (Mus musculus [6]): 30%; solubility [7]: 160 µg/mL (≈ 434 µM); MRT [8]: 1.9 h; clearance [9]: 28.3 mL/min/kg; IC50 (CDK9/cyclin T1): 460 nM; Cp(f) (Plasma [14]): 300 nM; Vd [15]: 3.3 L/kg |
| O=C1Cc2cc(-c3nnc(NCc4ccccc4)o3)ccc2N1 | < 14 µL/min/mg | > 50000 nM | < 14 µL/min/mg | 770 nM | 33000 nM |  |
| Fc1ccccc1[C@H](Nc1nnc(-c2c[nH]c3ncncc23)o1)C1CC1 | 34 µL/min/mg | 130 nM | < 14 µL/min/mg | 1.5 nM | 750 nM | IC50 [3]: > 50000 nM; IC50 (CDK9/cyclin T1): 880 nM |
| c1ccc(CNc2nnc(-c3ccc4[nH]ncc4c3)o2)cc1 | 402 µL/min/mg | 730 nM | 98 µL/min/mg | 20 nM | 170 nM |  |
| O=c1[nH]c2ccc(-c3nnc(NCc4ccccc4)o3)cc2o1 | 30 µL/min/mg | > 50000 nM | 69 µL/min/mg | 590 nM | 47000 nM |  |
| Fc1ccccc1CNc1nnc(-c2c[nH]c3ncccc23)o1 | 46 µL/min/mg | 1600 nM | 32 µL/min/mg | 35 nM | 580 nM | Ratio IC50 (Homo sapiens): 17 |
| c1ccc(CNc2nnc(-c3ccc4cnccc4c3)o2)cc1 | 166 µL/min/mg | 710 nM | 120 µL/min/mg | 17 nM | 350 nM | MRT [17]: 0.2 h; Vd [18]: 4.3 L/kg; clearance [19]: 300 mL/min/kg |
| c1ccc(CNc2nnc(-c3c[nH]c4ncccc34)o2)nc1 | 14 µL/min/mg | 13000 nM | < 14 µL/min/mg | 170 nM | 2500 nM |  |
| CC[C@@H](Nc1nnc(-c2c[nH]c3ncccc23)o1)c1ccccc1 | 29 µL/min/mg | 150 nM | 70 µL/min/mg | 4 nM | 1700 nM |  |
| Fc1cc2cc(-c3nnc(NCc4ccccc4)o3)ccc2cn1 | 56 µL/min/mg | 3200 nM | 49 µL/min/mg | 10 nM | 6800 nM |  |
| C[C@H](Nc1nnc(-c2c[nH]c3ncccc23)o1)c1ccccc1 | 17 µL/min/mg | 2600 nM | 15 µL/min/mg | 35 nM | 98 nM |  |
| CC(C)[C@@H](Nc1nnc(-c2c[nH]c3ncccc23)o1)c1ccccc1 | 51 µL/min/mg | 140 nM | 66 µL/min/mg | 2 nM | 1200 nM |  |
| c1cncc(CNc2nnc(-c3c[nH]c4ncccc34)o2)c1 | 30 µL/min/mg | 7100 nM | < 14 µL/min/mg | 190 nM | 610 nM |  |
| c1cnc2[nH]cc(-c3nnc(NCc4ccncc4)o3)c2c1 | 37 µL/min/mg | 12000 nM | < 14 µL/min/mg | 110 nM | 350 nM |  |
| Fc1ccc(CNc2nnc(-c3c[nH]c4ncccc34)o2)cc1 | 58 µL/min/mg | 690 nM | 47 µL/min/mg | 25 nM | 98 nM | Ratio IC50 (Homo sapiens): 4 |

From ChEMBL document CHEMBL3091324, “The optimization of aminooxadiazoles as orally active inhibitors of Cdc7” (Bioorg Med Chem Lett, 2013)
